Measured values taken from ChEMBL document CHEMBL1154674, “Synthesis and evaluation of three 18F-labeled aminophenylbenzothiazoles as amyloid imaging agents” (J Med Chem, 2009).
pKi: −log10 of the molar value.

Target: Amyloid-beta precursor protein (Homo sapiens, UniProt P05067)
Assay: Displacement of [125I]IMPY from beta-amyloid plaques in Alzheimer's disease patient brain homogenate
Assay type: tissue-based
Procedure, shortened: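 Test compound was added at 10^-5–10^-10 M, serially diluted in PBS containing 0.1% BSA. Nonspecific binding was defined with 600 nM unlabeled IMPY. Incubation was 37 °C for 2 h, followed by GF/B vacuum filtration, PBS washes and γ counting. Ki came from nonlinear regression.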

Chain of Amyloid-beta precursor protein (P05067 whole entry): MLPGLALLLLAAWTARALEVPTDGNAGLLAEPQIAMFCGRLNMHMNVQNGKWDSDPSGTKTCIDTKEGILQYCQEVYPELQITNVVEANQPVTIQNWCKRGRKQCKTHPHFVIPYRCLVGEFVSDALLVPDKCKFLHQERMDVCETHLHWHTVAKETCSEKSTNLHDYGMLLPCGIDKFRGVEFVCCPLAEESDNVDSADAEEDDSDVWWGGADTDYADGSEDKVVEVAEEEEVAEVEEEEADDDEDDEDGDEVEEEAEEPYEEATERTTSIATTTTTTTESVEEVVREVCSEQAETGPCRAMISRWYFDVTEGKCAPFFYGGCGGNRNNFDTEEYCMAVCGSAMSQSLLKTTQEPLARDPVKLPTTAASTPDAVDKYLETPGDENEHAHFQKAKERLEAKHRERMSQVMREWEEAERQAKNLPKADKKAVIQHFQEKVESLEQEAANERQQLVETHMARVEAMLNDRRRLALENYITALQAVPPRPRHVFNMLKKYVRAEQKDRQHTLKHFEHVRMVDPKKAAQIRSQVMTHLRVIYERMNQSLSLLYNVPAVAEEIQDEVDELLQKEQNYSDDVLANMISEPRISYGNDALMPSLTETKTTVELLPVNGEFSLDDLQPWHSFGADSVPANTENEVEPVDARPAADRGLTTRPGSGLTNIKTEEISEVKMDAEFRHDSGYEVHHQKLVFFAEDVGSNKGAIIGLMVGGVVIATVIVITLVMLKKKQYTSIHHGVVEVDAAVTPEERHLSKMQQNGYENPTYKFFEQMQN

SMILES | pKi
CN(C)c1ccc2nc(-c3ccc(F)cc3)sc2c1 | 8.42
Nc1ccc2nc(-c3ccc(F)cc3)sc2c1 | 8.00
